# UPR XBP1 act: activators of adaptive XBP1 UPR arm, primary screen, cell-based, CHO-XBP1 luciferase reporter, luminescence, uHTS; IRE1-XBP1 UPR activation; percent of tunicamycin response, DMSO as zero; activation, % at 20 µM; hit rate 0.33% among 330,000;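 active means versus positive control, 20 µM dose yields 30% or more activation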;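 further: 100% = tunicamycin at 10 µg/mL and 0% = DMSO only wells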
#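 Material – CHO cell line with stable XBP1 luciferase reporter · Buffer or medium – F12 plus 10% FBS · Compound – single point, 20 µM final compound, 1% DMSO · Schedule – 16-18 h cell attachment at 37 °C, then 6 h compound exposure · Signal – Steady-Glo luminescence read · Benchmarks – high control tunicamycin 10 µg/mL final, low control DMSO vehicle only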
# TLR9-MyD88 inh: inhibitors of TLR9-MyD88 association in cells, primary screen, cell-based, CHO, BLA complementation, fluorescence. hit rate 0.21% among 340,000. AID 504734, 2011. CCF4 FRET ratio. Toll-like receptor 9 (Homo sapiens) + Myeloid differentiation primary response protein …. inhibition, % at 4.98 µM;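 active means inhibition above the mean over all tested compounds plus 3 SD, cut at about 21% in these data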;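 further: 0% = DMSO only wells and 100% = clavulanate BLA inhibitor control wells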
# Target sequence (Q99836 whole entry, looked up): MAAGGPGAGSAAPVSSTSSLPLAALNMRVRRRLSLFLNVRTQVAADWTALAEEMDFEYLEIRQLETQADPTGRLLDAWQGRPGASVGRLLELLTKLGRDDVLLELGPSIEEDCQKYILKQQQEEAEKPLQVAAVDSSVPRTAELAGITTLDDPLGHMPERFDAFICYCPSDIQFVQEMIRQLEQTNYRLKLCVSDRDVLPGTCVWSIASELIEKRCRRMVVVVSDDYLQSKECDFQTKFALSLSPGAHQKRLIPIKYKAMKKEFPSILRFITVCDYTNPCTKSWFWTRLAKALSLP
# Target sequence (Q9NR96 whole entry, looked up): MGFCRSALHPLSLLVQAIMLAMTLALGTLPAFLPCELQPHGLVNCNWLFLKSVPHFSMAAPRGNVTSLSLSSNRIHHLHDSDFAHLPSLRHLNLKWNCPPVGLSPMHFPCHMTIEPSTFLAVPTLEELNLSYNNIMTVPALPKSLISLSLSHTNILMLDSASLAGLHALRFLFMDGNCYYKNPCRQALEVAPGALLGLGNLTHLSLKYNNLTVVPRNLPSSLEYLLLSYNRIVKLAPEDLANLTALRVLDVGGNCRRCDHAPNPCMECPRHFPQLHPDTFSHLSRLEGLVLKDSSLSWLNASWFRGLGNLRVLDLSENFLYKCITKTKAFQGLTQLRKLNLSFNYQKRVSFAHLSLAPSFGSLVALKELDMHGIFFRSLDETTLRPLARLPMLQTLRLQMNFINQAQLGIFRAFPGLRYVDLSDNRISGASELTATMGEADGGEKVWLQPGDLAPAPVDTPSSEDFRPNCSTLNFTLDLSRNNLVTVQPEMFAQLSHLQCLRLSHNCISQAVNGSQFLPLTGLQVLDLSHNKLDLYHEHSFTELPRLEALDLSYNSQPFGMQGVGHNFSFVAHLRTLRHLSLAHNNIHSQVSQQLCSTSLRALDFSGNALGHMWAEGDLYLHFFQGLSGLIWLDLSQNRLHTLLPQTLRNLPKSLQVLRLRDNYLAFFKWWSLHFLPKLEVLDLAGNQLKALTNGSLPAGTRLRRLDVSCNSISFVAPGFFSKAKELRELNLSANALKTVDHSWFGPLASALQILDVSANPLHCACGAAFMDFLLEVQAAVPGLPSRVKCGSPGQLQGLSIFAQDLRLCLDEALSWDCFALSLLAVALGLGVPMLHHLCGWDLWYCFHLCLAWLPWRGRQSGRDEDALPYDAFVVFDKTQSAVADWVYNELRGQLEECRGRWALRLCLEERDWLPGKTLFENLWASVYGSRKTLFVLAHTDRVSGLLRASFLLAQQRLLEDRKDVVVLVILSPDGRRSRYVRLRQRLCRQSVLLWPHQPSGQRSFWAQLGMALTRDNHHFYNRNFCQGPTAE
# CHOP inhibitor: inhibitors of CHOP promoter induction, primary screen, cell-based, unfolded protein response, luciferase reporter; CHO-K1 CHOP-promoter luciferase, tunicamycin-induced, 15-18 h; inhibition, % at 10 µM; hit rate 3.8% among 220,000;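 active means compounds that reduced the stress-induced luciferase reporter signal by more than about 70% of percent inhibition, limit read from the data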;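 further: 0% = tunicamycin plus vehicle and 100% = wells without tunicamycin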
# TLR4 MyD88 comp: inhibitors of TLR4-MyD88 association in cells, primary screen, cell-based, HeLa CL3-4, BLA complementation, FRET ratio; Toll-like receptor 4 (Homo sapiens) + Myeloid differentiation primary response protein …; HeLa CL3-4 TLR4/MyD88 BLA complementation; inhibition, % at 8.4 µM; hit rate 0.18% among 200,000; AID 861, 2007; in the data active means inhibition above about 25%;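 further: 0% = vehicle and 100% = reference inhibitor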
# NOD2 RIPK2 PPI: NOD2-RIPK2 binding disruptors in cells, primary screen, fluorescence, CHO cells, BLA complementation | hit rate 0.38% among 360,000 | CCF4 ratio | inhibition, % at 4.98 µM | AID 624267, 2012 | Receptor-interacting serine/threonine-protein kinase 2 (Homo sapiens), O43353; in the data active means inhibition above about 21%;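 further: 0% = vehicle only and 100% = reference blocker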
# UPR CHOP act: activators of apoptotic CHOP UPR arm, primary screen, cell-based, CHO-CHOP luciferase reporter, luminescence, uHTS | activation, % at 10 µM | hit rate 0.34% among 330,000 | UPR activation; percent of tunicamycin response over DMSO baseline;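 active means at 10 µM dose, activation of 40% or more, normalized to positive control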;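 further: 100% = tunicamycin at 10 µg/mL and 0% = DMSO alone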
#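 Dosing – one dose, 10 µM in 0.5% DMSO · System – CHO-CHOP cells, stable luciferase reporter of PERK-eIF2a-CHOP signalling · Input – 500 cells/well · Control set – tunicamycin 10 µg/mL final as positive, DMSO-only wells as negative · Timing – 6 h compound treatment, 37 °C · Measure – % activation vs tunicamycin · Technique – luminescence read with Steady-Glo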
# * marks the source's active call; other numbers are inactive results; . = no result shown. The full list was thinned out, with hits kept by preference.
SMILES,UPR XBP1 act,TLR9-MyD88 inh,CHOP inhibitor,TLR4 MyD88 comp,NOD2 RIPK2 PPI,UPR CHOP act
O=C(N/N=C/c1cc(Cl)cc([N+](=O)[O-])c1O)NC12CC3CC(CC(C3)C1)C2,0,-6,81*,-25,1,2
Cc1ccc2nc(N/N=C/c3ccccc3C#N)nc(-c3ccccc3)c2c1,0,6,46,-4,8,2
COc1cc(OC)c2c(-c3ccccc3)cc(=O)oc2c1C(CCN1CCCC1)c1ccc2c(c1)OCO2 (centres undefined),6,-11,-24,.,-6,3
O=[N+]([O-])c1cccnc1S(=O)(=O)c1ccccc1,-10,0,.,.,18,-10
CCOC(=O)c1c(NC(=O)CN2CCN(C(=O)c3ccco3)CC2)sc2c1CCCC2,-1,3,86*,-18,2,1
O=C(Nc1cccc2cccnc12)c1ccc(Br)o1,1,-2,77*,-14,-3,1
COc1cccc(OC)c1C(=O)NNS(=O)(=O)c1ccc2ccccc2c1,-2,5,.,.,0,-1
CN(C)Cc1ncccc1Oc1nc2cc(-c3cccc(Cl)c3)sc2c(=O)n1C,.,.,.,.,0,.
CCOC(=O)C1CCN(S(=O)(=O)c2ccc3[nH]c(=O)oc3c2)CC1,3,5,78*,0,-5,-1
COc1ccc(NC(=S)NCCC2=CCCCC2)cc1OC,0,1,11,-11,-7,2
CC(C)(C)c1ccc(OCCn2nc(C(=O)O)c3ccccc3c2=O)cc1,0,5,.,.,5,1
COC(=O)c1c(NC(=O)Cn2cnc([N+](=O)[O-])n2)sc2c1CCC(C)C2 (centres undefined),4,-4,75*,5,-25,2
O=C1C=CC(n2cc(F)c(=O)[nH]c2=O)O1 (centres undefined),.,6,.,.,-1,.
COc1cccc(-c2nc(Oc3cccc(C)c3C)c3ccccc3n2)c1O,19,1,82*,3,4,20
O=C(NC1CCCCC1)N1CCN(c2ccccc2Cl)CC1,1,-20,.,.,-7,1
c1ccc(CSc2nnc3ccc(-c4ccco4)nn23)nc1,0,-1,19,-19,0,1
Cc1ccccc1NC(=O)c1cc(C(=O)c2cc(Cl)ccc2O)cn(-c2ccccc2C)c1=O,3,-2,70*,-6,6,7
Cc1ccc2nc(N3CCN(C(=O)CCCC(=O)O)CC3)nc(-c3ccccc3)c2c1,6,5,.,.,19,1
O=C(NCc1ccccn1)c1ccccc1OCc1ccccc1Cl,.,-4,.,.,-14,.
COc1cc(NC(=O)C2C3CCC(O3)C2C(=O)O)cc(OC)c1 (centres undefined),1,11,.,.,0,0
CS(=O)(=O)N(CC(=O)NCc1ccncc1)c1ccc(F)c(Cl)c1,-2,-2,0,5,0,2
CC1CCCN(C(=O)C2CC(=O)N(c3ccc(Cl)cc3)C2)C1 (centres undefined),-2,6,.,.,0,2
COc1ccc(-c2ccc3oc(-c4ccsc4)cc(=O)c3c2)cc1F,3,-17,.,.,-2,2
O=C(c1ccccc1)C(CCC(CN1CCOCC1)C(=O)c1ccccc1)CN1CCOCC1 (centres undefined),-7,10,98*,4,30*,28
COc1cccc(NC(=O)c2nnn(Cc3ccc(Br)cc3F)c2N)c1,-1,1,73*,9,-3,3
SMILES,UPR XBP1 act,TLR9-MyD88 inh,CHOP inhibitor,TLR4 MyD88 comp,NOD2 RIPK2 PPI,UPR CHOP act
CN(C)CCCNC(=O)/C(=C\c1ccc(-c2ccc(Br)cc2)o1)NC(=O)c1ccccc1,0,4,81*,2,10,2
CCc1ccc(OCC(=O)Nc2cccc3c2CCCC3)cc1,3,5,79*,6,-1,0
COc1ccc(C(=O)/C=C2/C(=O)Nc3ccccc32)cc1OC,-2,5,.,.,10,48*
OCCCNc1cc(-c2ccccc2)nc2cc(-c3ccc(F)cc3)nn12,-2,-4,.,.,14,4
CCc1ccc(/C=C2\SC(=S)N(CCC(=O)NC3=NCCS3)C2=O)cc1,1,.,88*,7,.,-6
CCc1cccc(CC)c1-n1c(SCC(=O)N2CCCc3ccccc32)nc(O)cc1=O,-1,-3,.,.,-13,-1
Cc1ccsc1/C=N/Nc1nc(Cl)c(Cl)cc1Cl,1,8,44,9,-18,4
Cc1cccc(-n2c(=O)[nH]c3c(C(N)=O)nc(-c4ccccc4Cl)nc32)c1,3,12,91*,2,-9,2
CCCCCc1cc(=O)oc2c(C(CCN3CCCC(C)C3)c3ccc4c(c3)OCO4)c(OC)cc(OC)c12 (centres undefined),0,-4,77*,.,5,16
CC(=O)c1c(C)oc2c1C(=O)c1ccccc1C2=O,.,5,73*,11,2,.
O=S(=O)(c1ccc(S(=O)(=O)N2CCCC2)cc1)N1CCCCC1,7,.,.,.,.,1
CCCSc1ccc2nc(-c3ccccc3)cn2c1,-9,2,86*,-9,2,-8
Clc1ccccc1C1CC(c2ccccc2)Nc2ncnn21 (centres undefined),-1,-4,92*,4,-1,-1
Cc1cccc(N2CCN(C(=O)c3cc4c(=O)n(C)c5ccccc5c4n3C)CC2)c1C,0,4,79*,-16,-10,2
C#CCOCCOCCOCCNc1nc(N2CCN(C(=O)CCCCCCCCCCNC(=O)[C@H]([C@@H](C)CC)n3cc(CCCCCN)nn3)CC2)nc(N2CCN(C(=O)CCCCCCCCCCNC(=O)[C@H]([C@@H](C)CC)n3cc(CCCCN=C(N)N)nn3)CC2)n1,27,75*,.,.,69*,3
C#CCOCCOCCOCCNc1nc(N2CCN(C(=O)CCCCCCCCCCNC(=O)[C@H]([C@@H](C)CC)n3cc(CCCCN=C(N)N)nn3)CC2)nc(N2CCN(C(=O)CCCCCCCCCCNC(=O)[C@H](CO)n3cc(CCCCCN)nn3)CC2)n1,3,35*,.,.,31*,1
COC(=O)c1ccc(COC(=O)c2nn(C)c(=O)c3ccccc23)cc1,6,-9,27,-18,-9,4
C[n+]1cc2c3c(ccc2c2ccc4cc5c(cc4c21)OCO5)OCO3,.,.,-6,.,.,.
CCSc1nc2c(c(=O)[nH]c(=O)n2C)n1CC(O)COc1ccccc1 (centres undefined),0,0,-14,2,-6,-1
S=C(NCCC1=CCCCC1)Nc1ccc(Cl)cc1,-1,-11,81*,-10,2,4

# Bioassay records from PubChem BioAssay.
